Data taken from ChEMBL document CHEMBL1126620, “Systematic substitution of an oxytocin antagonist with D-amino acids: unexpected high antagonistic potency of the D-Cys6-substituted analogue” (J Med Chem, 1993).

What was measured:
Rattus norvegicus [1] = test: In vivo evaluation for the competitive antagonism of Antidiuretic action in the rat determined by the rat antidiuretic assay; conditions: Urine, read-out: pA2 (converted)
Rattus norvegicus [2] = species on record: Rattus norvegicus; test: In vitro competitive antagonist effect of OT contractile action in the rat uterus determined by the rat oxytocic assay in presence of Mg2+; format: functional; conditions: read-out: pA2 (converted)
Method in brief: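 Isolated rat uterus, oxytocin-induced contraction, bath containing magnesium salts; pA2 (negative log molar antagonist concentration halving agonist response) obtained by Schild method from at least four separate assays.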

Structure (SMILES) | Kb (Rattus norvegicus [1]) | Kb (Rattus norvegicus [2])
CC[C@H](C)[C@@H]1NC(=O)[C@@H](Cc2c[nH]c3ccccc23)NC(=O)CC2(CCCCC2)SSC[C@@H](C(=O)N2CCC[C@H]2C(=O)N[C@@H](CCCN=C(N)N)C(=O)NCC(N)=O)NC(=O)[C@H](CC(N)=O)NC(=O)[C@H](CCC(N)=O)NC1=O | > 1260 nM | –
CC[C@@H](C)[C@H]1NC(=O)[C@@H](Cc2c[nH]c3ccccc23)NC(=O)CC2(CCCCC2)SSC[C@@H](C(=O)N2CCC[C@H]2C(=O)N[C@@H](CCCN=C(N)N)C(=O)NCC(N)=O)NC(=O)[C@H](CC(N)=O)NC(=O)[C@H](CCC(N)=O)NC1=O | – | 5890 nM
CC[C@H](C)[C@@H]1NC(=O)[C@@H](Cc2c[nH]c3ccccc23)NC(=O)CC2(CCCCC2)SSC[C@@H](C(=O)N2CCC[C@H]2C(=O)N[C@@H](CCCNC(=N)N)C(=O)NCC(N)=O)NC(=O)[C@H](CC(N)=O)NC(=O)[C@@H]([C@H](C)O)NC1=O | – | 11200 nM
CC[C@H](C)[C@@H]1NC(=O)[C@@H](Cc2c[nH]c3ccccc23)NC(=O)CC2(CCCCC2)SSC[C@@H](C(=O)N2CCC[C@@H]2C(=O)N[C@@H](CCCN=C(N)N)C(=O)NCC(N)=O)NC(=O)[C@H](CC(N)=O)NC(=O)[C@H](CCC(N)=O)NC1=O | – | 14.1 nM
CC[C@H](C)[C@@H]1NC(=O)[C@@H](Cc2c[nH]c3ccccc23)NC(=O)CC2(CCCCC2)SSC[C@@H](C(=O)N2CCC[C@H]2C(=O)N[C@H](CCCN=C(N)N)C(=O)NCC(N)=O)NC(=O)[C@H](CC(N)=O)NC(=O)[C@H](CCC(N)=O)NC1=O | > 2510 nM | 12.3 nM
CC[C@H](C)[C@@H]1NC(=O)[C@@H](Cc2c[nH]c3ccccc23)NC(=O)CC2(CCCCC2)SSC[C@@H](C(=O)N2CCC[C@H]2C(=O)N[C@@H](CCCN=C(N)N)C(=O)NCC(N)=O)NC(=O)[C@H](CC(N)=O)NC(=O)[C@@H](CCCNC(N)=O)NC1=O | – | 3090 nM
CC[C@H](C)[C@H]1NC(=O)[C@@H](Cc2c[nH]c3ccccc23)NC(=O)CC2(CCCCC2)SSC[C@@H](C(=O)N2CCC[C@H]2C(=O)N[C@@H](CCCN=C(N)N)C(=O)NCC(N)=O)NC(=O)[C@H](CC(N)=O)NC(=O)[C@H](CCC(N)=O)NC1=O | – | 7760 nM
CC[C@H](C)[C@@H]1NC(=O)[C@@H](Cc2c[nH]c3ccccc23)NC(=O)CC2(CCCCC2)SSC(C)(C)[C@H](C(=O)N2CCC[C@H]2C(=O)N[C@@H](CCCNC(=N)N)C(=O)NCC(N)=O)NC(=O)[C@H](CC(N)=O)NC(=O)[C@H](CCC(N)=O)NC1=O | – | 10.5 nM
CC[C@H](C)[C@@H]1NC(=O)[C@@H](Cc2c[nH]c3ccccc23)NC(=O)CC2(CCCCC2)SSC[C@H](C(=O)N2CCC[C@H]2C(=O)N[C@@H](CCCN=C(N)N)C(=O)NCC(N)=O)NC(=O)[C@H](CC(N)=O)NC(=O)[C@H](CCC(N)=O)NC1=O | > 501 nM | 5.13 nM
CC[C@H](C)[C@@H]1NC(=O)[C@@H](Cc2c[nH]c3ccccc23)NC(=O)CC2(CCCCC2)SSC[C@@H](C(=O)N2CCC[C@H]2C(=O)N[C@@H](CCCN=C(N)N)C(=O)NCC(N)=O)NC(=O)[C@H](CC(N)=O)NC(=O)[C@@H](CC(N)=O)NC1=O | – | 3890 nM
